Measurements as given in ChEMBL document CHEMBL4834402, “Discovery of TAK-981, a First-in-Class Inhibitor of SUMO-Activating Enzyme for the Treatment of Cancer” (J Med Chem, 2021).
The source made the active and inactive calls. The calls are words filed in the database; no cut-off is given here.

Experiments:
NEDD8 activating enzyme = molecular target: T1, NEDD8 activating enzyme (Homo sapiens, UniProt Q8TBC4); test: Inhibition of recombinant NAE (unknown origin) in presence of ATP at Km concentration by HTRF assay; format: protein-complex assay
T1 sequence (Q8TBC4 whole entry): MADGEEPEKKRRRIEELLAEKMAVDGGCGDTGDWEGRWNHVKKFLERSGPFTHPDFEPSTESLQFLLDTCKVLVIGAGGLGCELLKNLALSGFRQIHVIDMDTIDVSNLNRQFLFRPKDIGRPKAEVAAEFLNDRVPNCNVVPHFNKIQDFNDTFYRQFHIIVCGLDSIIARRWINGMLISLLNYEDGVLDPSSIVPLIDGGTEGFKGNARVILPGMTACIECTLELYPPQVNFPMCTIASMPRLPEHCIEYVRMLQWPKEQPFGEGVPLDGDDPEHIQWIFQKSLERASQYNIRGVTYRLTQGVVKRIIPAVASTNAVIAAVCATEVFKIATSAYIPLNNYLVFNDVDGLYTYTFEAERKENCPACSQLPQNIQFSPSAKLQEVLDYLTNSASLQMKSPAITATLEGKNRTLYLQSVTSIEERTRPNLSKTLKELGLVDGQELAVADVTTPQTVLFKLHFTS
T1 sequence (Q13564 whole entry): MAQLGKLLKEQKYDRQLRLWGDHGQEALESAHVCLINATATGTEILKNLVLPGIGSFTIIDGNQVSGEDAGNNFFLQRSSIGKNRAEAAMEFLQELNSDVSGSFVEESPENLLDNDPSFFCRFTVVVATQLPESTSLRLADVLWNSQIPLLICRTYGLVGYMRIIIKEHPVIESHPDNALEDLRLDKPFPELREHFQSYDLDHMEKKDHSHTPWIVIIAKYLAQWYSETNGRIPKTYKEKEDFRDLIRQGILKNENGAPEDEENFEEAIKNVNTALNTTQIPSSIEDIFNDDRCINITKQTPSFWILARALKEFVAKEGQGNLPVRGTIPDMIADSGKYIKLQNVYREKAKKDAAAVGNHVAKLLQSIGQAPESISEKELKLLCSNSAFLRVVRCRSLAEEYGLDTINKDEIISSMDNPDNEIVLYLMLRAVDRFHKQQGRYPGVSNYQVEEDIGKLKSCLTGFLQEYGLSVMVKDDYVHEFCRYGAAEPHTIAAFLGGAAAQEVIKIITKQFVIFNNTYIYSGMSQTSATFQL

[1] = molecular target: T2, SUMO-activating enzyme (Homo sapiens) (UniProt Q9UBE0+Q9UBT2); test: Inhibition of SAE in human OCI-Ly10 cells xenografted in CB17 SCID mouse assessed as improvement in SUMO-inhibitor adduct durability at 25 mg/kg, iv and measured up to 48 hrs by mass spectrometry; format: organism-based; details: time hrs <=48
[2] = molecular target: T2, SUMO-activating enzyme (Homo sapiens); test: Inhibition of SAE in human HCT116 cells xenografted in NCr nude mouse assessed as reduction in SUMO2/3 protein conjugates at 50 mg/kg, iv and measured up to 16 hrs by immunohistochemistry analysis; format: organism-based; details: HCT-116
Procedure, shortened: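 HCT-116 tumors in female Ncr nude mice, n = 3 per time point, after a single IV dose at t = 0. SUMO2/3 conjugation in tumors measured by IHC at 2, 4, 8 and 16 h. Read-out is nuclei staining positive for SUMO2/3 conjugates over total nuclei, normalized to vehicle-treated animals (time = 0 h), expressed as percent inhibition.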

[3] = Half life in rat blood at 1 mg/kg, iv; format: ADME, organism-based
[4] = Volume of distribution at steady state in rat plasma at 1 mg/kg, iv; format: ADME, organism-based; details: read-out: Vdss
[5] = Efflux ratio of apparent permeability across basolateral to apical side over apical to basolateral side in human Caco-2 cells; format: ADME, cell-based

Cc1sc(C(=O)c2cncnc2N[C@@H]2C[C@H](COS(N)(=O)=O)[C@@H](O)C2)cc1[C@@H]1NCCc2ccc(Cl)cc21
IC50 (NEDD8 activating enzyme): 960 nM | inhibition [1]: Active | inhibition [2]: Active | half-life [3]: 2.6 h | Vd [4]: 8.5 L/kg | efflux ratio [5]: > 16
